Test results from ChEMBL document CHEMBL3861957, “Straightforward synthesis of 2,4,6-trisubstituted 1,3,5-triazine compounds targeting cysteine cathepsins K and S” (Eur J Med Chem, 2016).

What was measured:
[1] = molecular target: T1, Cathepsin K (Homo sapiens, UniProt P43235); assay: Inhibition of human cathepsin K expressed in Pichia pastoris using Z-Phe-Arg-AMC as substrate after 30 mins by spectromicrofluorimetric method
T1 sequence (P43235 whole entry): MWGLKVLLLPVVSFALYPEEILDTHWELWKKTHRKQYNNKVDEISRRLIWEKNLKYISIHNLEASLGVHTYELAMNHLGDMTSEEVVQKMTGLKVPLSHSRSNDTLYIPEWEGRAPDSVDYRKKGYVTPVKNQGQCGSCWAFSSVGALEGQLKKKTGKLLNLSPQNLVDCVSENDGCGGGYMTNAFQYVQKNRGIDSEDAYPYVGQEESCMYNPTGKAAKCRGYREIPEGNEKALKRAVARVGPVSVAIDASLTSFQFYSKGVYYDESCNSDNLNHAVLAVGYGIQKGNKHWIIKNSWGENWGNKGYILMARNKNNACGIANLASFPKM
Outline: (§1)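 Enzyme (0.5 nM) preincubated 30 min at 37 °C with inhibitor (0-250 nM) in 0.1 M sodium acetate pH 5.5, 2 mM DTT, 0.01% Brij35. Residual activity on Z-Phe-Arg-AMC at 2.5, 5 and 10 µM, fluorescence ex 350/em 460 nm. IC50 averaged from slopes. Triplicate, repeated three times.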

[2] = molecular target: Cathepsin S (Homo sapiens, UniProt P25774); assay: Inhibition of human cathepsin S using Z-LR-AMC as substrate after 30 mins by spectromicrofluorimetric method
Outline: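 Cathepsin S (0.5 nM) preincubated 30 min at 37 °C with inhibitor (0-250 nM) in 0.1 M sodium acetate pH 5.5 containing 2 mM DTT and 0.01% Brij35. Residual activity read with Z-LR-AMC at 2.5, 5 and 10 µM, fluorescence ex 350/em 460 nm. IC50 averaged from slopes. Triplicate, repeated three times.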

[3] = molecular target: Cathepsin B (Homo sapiens, UniProt P07858); assay: Inhibition of human cathepsin B using Z-Phe-Arg-AMC as substrate after 30 mins by spectromicrofluorimetric method; outline: as §1
[4] = molecular target: Procathepsin L (Homo sapiens, UniProt P07711); assay: Inhibition of human cathepsin L using Z-Phe-Arg-AMC as substrate after 30 mins by spectromicrofluorimetric method; outline: as §1
Sequence of Procathepsin L (P07711 whole entry): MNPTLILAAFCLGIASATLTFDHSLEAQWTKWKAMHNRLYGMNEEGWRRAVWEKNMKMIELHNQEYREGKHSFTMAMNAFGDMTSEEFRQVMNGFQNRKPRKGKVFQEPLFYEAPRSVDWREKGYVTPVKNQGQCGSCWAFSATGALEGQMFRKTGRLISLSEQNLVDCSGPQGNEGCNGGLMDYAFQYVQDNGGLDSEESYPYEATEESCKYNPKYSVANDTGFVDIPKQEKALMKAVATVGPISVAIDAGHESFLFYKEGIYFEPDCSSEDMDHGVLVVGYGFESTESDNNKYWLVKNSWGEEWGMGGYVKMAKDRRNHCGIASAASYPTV

Sequence of Cathepsin S (P25774 whole entry): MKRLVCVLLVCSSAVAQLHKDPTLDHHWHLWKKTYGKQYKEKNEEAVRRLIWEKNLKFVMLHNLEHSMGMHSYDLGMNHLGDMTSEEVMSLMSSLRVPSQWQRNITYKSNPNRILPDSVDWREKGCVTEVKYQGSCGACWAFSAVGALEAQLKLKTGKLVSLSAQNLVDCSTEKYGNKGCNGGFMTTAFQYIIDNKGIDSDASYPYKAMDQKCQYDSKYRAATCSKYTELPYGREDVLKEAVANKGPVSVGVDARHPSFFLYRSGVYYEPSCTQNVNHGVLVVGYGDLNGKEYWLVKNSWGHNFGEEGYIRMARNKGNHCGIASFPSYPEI

IC50 [1] | IC50 [2] | IC50 [3] | IC50 [4] | Compound
23 nM | 17 nM | 57 nM |  | Cc1cccc(CNc2nc(C#N)nc(N3CCNCC3)n2)c1
17 nM | 23 nM |  | 17 nM | N#Cc1nc(Nc2ccc([N+](=O)[O-])cc2)nc(N2CCNCC2)n1
70 nM | 23 nM |  |  | N#Cc1nc(NC[C@H](O)c2ccccc2)nc(NC2CCCCC2)n1
17 nM | 17 nM | 34 nM | 17 nM | N#Cc1nc(Nc2cccc([N+](=O)[O-])c2)nc(N2CCNCC2)n1
23 nM | 136 nM |  | 226 nM | COc1ccc(Nc2nc(C#N)nc(NC3CCCCC3)n2)cc1
28 nM | 23 nM |  |  | N#Cc1nc(Nc2ccc(C(F)(F)F)cc2)nc(N2CCNCC2)n1
17 nM | 90 nM |  | 136 nM | N#Cc1nc(Nc2ccc([N+](=O)[O-])cc2)nc(NC2CCCCC2)n1
67 nM | 23 nM |  |  | N#Cc1ccc(Nc2nc(C#N)nc(NC3CCCCC3)n2)cc1
17 nM | 28 nM | 79 nM | 23 nM | N#Cc1nc(Nc2cccc([N+](=O)[O-])c2)nc(NC2CCCCC2)n1
34 nM | 102 nM |  |  | N#Cc1nc(Nc2ccc(C(F)(F)F)cc2)nc(NC2CCCCC2)n1
17 nM | 17 nM | 45 nM | 17 nM | COc1ccc(Nc2nc(C#N)nc(N3CCNCC3)n2)cc1
60 nM | 23 nM |  |  | Cc1cccc(CNc2nc(C#N)nc(NC3CCCCC3)n2)c1
68 nM | 23 nM | 136 nM | 45 nM | N#Cc1nc(NC[C@H](O)c2ccccc2)nc(N2CCNCC2)n1
28 nM |  | 57 nM | 113 nM | N#Cc1ccc(Nc2nc(C#N)nc(N3CCNCC3)n2)cc1
80 nM | 23 nM |  |  | N#Cc1nc(NCCc2ccccc2)nc(NC2CCCCC2)n1
